# Data: ChEMBL document CHEMBL1124712, “Pre- and postsynaptic dopaminergic activities of indolizidine and quinolizidine derivatives of 3-(3-hydroxyphenyl)-N-(n-propyl)piperidine (3-PPP). Further developments of a dopamine receptor model” (J Med Chem, 1990)
# The source made the active and inactive calls. No cut-off for these calls is given here.
# Legend:
# [1] = biological target: T1, D(2) dopamine receptor (Rattus norvegicus, UniProt P61169); assay: In vitro inhibition of [3H]N-0437 binding to Dopamine receptor D2 in rat striatal membranes; assay type: cell membranes, Membrane
# T1 sequence (P61169 whole entry): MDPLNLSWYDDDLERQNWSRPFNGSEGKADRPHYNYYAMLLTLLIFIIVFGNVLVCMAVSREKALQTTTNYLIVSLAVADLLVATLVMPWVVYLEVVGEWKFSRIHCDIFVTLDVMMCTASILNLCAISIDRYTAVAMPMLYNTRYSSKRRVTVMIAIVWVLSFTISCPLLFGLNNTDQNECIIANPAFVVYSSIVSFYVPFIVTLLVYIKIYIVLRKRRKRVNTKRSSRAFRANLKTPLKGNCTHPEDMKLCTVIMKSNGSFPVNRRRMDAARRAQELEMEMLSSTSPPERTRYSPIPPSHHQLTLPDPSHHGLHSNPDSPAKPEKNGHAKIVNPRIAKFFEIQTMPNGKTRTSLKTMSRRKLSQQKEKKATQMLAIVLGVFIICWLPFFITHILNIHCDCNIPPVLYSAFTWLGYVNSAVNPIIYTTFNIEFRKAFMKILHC
# [2] = test system: Rattus norvegicus; assay: DOPA accumulation in normal rat striatal region at of 50 umol/kg expressed as percent of control; assay type: functional
# [3] = test system: Rattus norvegicus; assay: DOPA accumulation in normal rat limbic region at 50 umol/kg expressed as percent of control; assay type: functional, Limbic system
# [4] = test system: Rattus norvegicus; assay: DOPA accumulation in reserpine-pretreated rat striatal region after subcutaneous administration of 50 umol/kg; Range is 1.7-4; assay type: functional; details: sc
# [5] = test system: Rattus norvegicus; assay: DOPA accumulation in reserpine-pretreated rat limbic region after subcutaneous administration of 50 umol/kg; Range is 1.1-6.5; assay type: functional; details: Limbic system, sc
# [6] = biological target: T1, D(2) dopamine receptor; assay: In vitro inhibition of [3H]spiperone binding to Dopamine receptor D2 in rat striatal membranes; assay type: cell membranes, Membrane
# [7] = test system: Rattus norvegicus; assay: Locomotor activity in normal rat at 50 umol/kg expressed as percent of control; assay type: functional
# How it was run: (§1)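 Untreated rats were given the test drug sc. Locomotor activity was recorded with motility meters and expressed as percent of controls, with significance by Student's t test (p < 0.05).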
# [8] = test system: Rattus norvegicus; assay: DOPA accumulation in normal rat cortex at of 50 umol/kg expressed as percent of control; assay type: functional
# [9] = test system: Rattus norvegicus; assay: Locomotor activity in normal rat at 12.5 umol/kg expressed as percent of control; assay type: functional; how it was run: as §1
# [10] = test system: Rattus norvegicus; assay: Locomotor activity in reserpine-pretreated rat at the dose of 50 umol/kg; Accumulation counts/30 min; assay type: functional
# [11] = test system: Rattus norvegicus; assay: DOPA accumulation in normal rat limbic region at 213 umol/kg expressed as percent of control; assay type: functional, Limbic system
# [12] = test system: Rattus norvegicus; assay: Locomotor activity in normal rat at 0.8 umol/kg expressed as percent of control; assay type: functional
# [13] = test system: Rattus norvegicus; assay: DOPA accumulation in reserpine-pretreated rat striatal region after subcutaneous administration; assay type: functional; details: sc
# [14] = test system: Rattus norvegicus; assay: Locomotor activity in normal rat at 213 umol/kg expressed as percent of control; assay type: functional
# [15] = test system: Rattus norvegicus; assay: DOPA accumulation in normal rat striatal region at 27 umol/kg expressed as percent of control; assay type: functional
# [16] = test system: Rattus norvegicus; assay: DOPA accumulation in reserpine-pretreated rat cortex after subcutaneous administration; Inactive; assay type: functional, organism-based
# [17] = test system: Rattus norvegicus; assay: DOPA accumulation in reserpine-pretreated rat limbic region after subcutaneous administration; assay type: functional; details: Limbic system, sc
# [18] = test system: Rattus norvegicus; assay: DOPA accumulation in normal rat cortex at 27 umol/kg expressed as percent of control; Inactive; assay type: functional, organism-based
# [19] = test system: Rattus norvegicus; assay: Locomotor activity in reserpine-pretreated ratat the dose of 213 umol/kg; Accumulation counts/30 min; assay type: functional
# [20] = test system: Rattus norvegicus; assay: DOPA accumulation in normal rat cortex at 213 umol/kg expressed as percent of control; Inactive; assay type: functional, organism-based
# [21] = test system: Rattus norvegicus; assay: DOPA accumulation in normal rat cortex at 0.8 umol/kg expressed as percent of control; Inactive; assay type: functional, organism-based
# [22] = test system: Rattus norvegicus; assay: Locomotor activity in normal rat at 1.6 umol/kg expressed as percent of control; assay type: functional
# [23] = test system: Rattus norvegicus; assay: DOPA accumulation in normal rat limbic region at 27 umol/kg expressed as percent of control; assay type: functional, Limbic system
# [24] = test system: Rattus norvegicus; assay: DOPA accumulation in normal rat limbic region at 0.8 umol/kg expressed as percent of control; assay type: functional, Limbic system
# [25] = test system: Rattus norvegicus; assay: DOPA accumulation in normal rat striatal region at 0.8 umol/kg expressed as percent of control; assay type: functional
# [26] = test system: Rattus norvegicus; assay: Locomotor activity in reserpine-pretreated ratat the dose of 13 umol/kg; Accumulation counts/30 min; assay type: functional
# [27] = test system: Rattus norvegicus; assay: Locomotor activity in normal rat at 100 umol/kg expressed as percent of control; assay type: functional; how it was run: as §1
# [28] = test system: Rattus norvegicus; assay: DOPA accumulation in normal rat cortex at 100 umol/kg expressed as percent of control; assay type: functional
# [29] = test system: Rattus norvegicus; assay: Locomotor activity in reserpine-pretreated ratat the dose of 50 umol/kg; Accumulation counts/30 min; assay type: functional
# [30] = test system: Rattus norvegicus; assay: DOPA accumulation in normal rat limbic region at 100 umol/kg expressed as percent of control; assay type: functional, Limbic system
# [31] = test system: Rattus norvegicus; assay: DOPA accumulation in normal rat striatal region at 100 umol/kg expressed as percent of control; assay type: functional
# [32] = test system: Rattus norvegicus; assay: Locomotor activity in normal rat at 3.1 umol/kg expressed as percent of control; assay type: functional; how it was run: as §1
# [33] = test system: Rattus norvegicus; assay: DOPA accumulation in normal rat striatal region at 50 umol/kg expressed as percent of control; assay type: functional
# [34] = test system: Rattus norvegicus; assay: DOPA accumulation in normal rat cortex at 50 umol/kg expressed as percent of control; Inactive; assay type: functional, organism-based
# [35] = test system: Rattus norvegicus; assay: Locomotor activity in normal rat at 25 umol/kg expressed as percent of control; assay type: functional; how it was run: as §1
# [36] = test system: Rattus norvegicus; assay: DOPA accumulation in normal rat cortex at 12.5 umol/kg expressed as percent of control; Inactive; assay type: functional, organism-based
# [37] = test system: Rattus norvegicus; assay: DOPA accumulation in normal rat striatal region at 12.5 umol/kg expressed as percent of control; assay type: functional
# [38] = test system: Rattus norvegicus; assay: DOPA accumulation in normal rat limbic region at 12.5 umol/kg expressed as percent of control; assay type: functional, Limbic system
# [39] = test system: Rattus norvegicus; assay: DOPA accumulation in reserpine-pretreated rat striatal region after subcutaneous administration of 50 umol/kg; Inactive; assay type: functional, organism-based
# [40] = test system: Rattus norvegicus; assay: DOPA accumulation in reserpine-pretreated rat cortex after subcutaneous administration of 50 umol/kg; Inactive; assay type: functional, organism-based
# [41] = test system: Rattus norvegicus; assay: DOPA accumulation in reserpine-pretreated rat limbic region after subcutaneous administration of 50 umol/kg; Inactive; assay type: functional, organism-based; details: Limbic system
# [42] = test system: Rattus norvegicus; assay: Locomotor activity in reserpine-pretreated rat at the dose of 100 umol/kg; Accumulation counts/30 min; assay type: functional
# [43] = test system: Rattus norvegicus; assay: DOPA accumulation in normal rat striatal region at 50 umol/kg expressed as percent of control; Inactive; assay type: functional, organism-based
# [44] = test system: Rattus norvegicus; assay: DOPA accumulation in reserpine-pretreated rat limbic region after subcutaneous administration of 50 umol/kg; Range is 0.44-3.5; assay type: functional; details: Limbic system, sc
# [45] = test system: Rattus norvegicus; assay: DOPA accumulation in normal rat limbic region at 50 umol/kg expressed as percent of control; Inactive; assay type: functional, organism-based; details: Limbic system
# [46] = test system: Rattus norvegicus; assay: DOPA accumulation in normal rat cortex at 50 umol/kg expressed as percent of control; assay type: functional
smiles,measurement,setting,value
Oc1cccc([C@H]2CCCN3CCCC23)c1 (some centres not stated),IC50,[1],0.045 µM
same,Control,[2],46%
same,Control,[3],46%
same,ED50,[4],1.7 µmol/kg
same,ED50,[5],1.1 µmol/kg
same,IC50,[6],4.9 µM
same,Control,[7],83%
same,Control,[8],37%
same,Control,[9],42%
same,Locomotor activity,[10],25
CCCN(CCc1ccsc1)C1CCc2c(O)cccc2C1 (configuration not stated),IC50,[1],0.00062 µM
same,IC50,[6],0.0088 µM
CCCN1CCC[C@@H](c2cccc(O)c2)C1 [PRECLAMOL],Control,[11],95%
same,Control,[12],74%
same,ED50,[13],1.7 µmol/kg
same,Control,[14],40%
same,Control,[15],147%
same,ED50,[16],inactive
same,ED50,[17],0.8 µmol/kg
same,Control,[18],inactive
same,Locomotor activity,[19],12
same,Control,[20],inactive
CCCN1CCC[C@H](c2cccc(O)c2)C1,ED50,[13],1.3 µmol/kg
same,Control,[14],230%
same,Control,[21],inactive
same,Control,[22],75%
same,Control,[23],40%
same,Control,[24],86%
same,Control,[15],45%
same,Control,[25],81%
same,ED50,[16],inactive
same,ED50,[17],1 µmol/kg
same,Control,[18],inactive
same,Locomotor activity,[26],78
Oc1cccc(C2CCCN3CCCCC23)c1 (configuration not stated),IC50,[1],0.58 µM
same,Control,[27],142%
same,Control,[28],48%
same,Locomotor activity,[29],14
same,IC50,[6],13 µM
same,Control,[30],61%
same,Control,[31],54%
Oc1cccc([C@@H]2CCCN3CCCC23)c1 (some centres not stated),Control,[32],135%
same,Control,[33],245%
same,IC50,[1],0.17 µM
same,Control,[3],153%
same,IC50,[6],6.5 µM
same,Control,[7],72%
same,Control,[34],inactive
same,Locomotor activity,[10],21
Oc1cccc(C2=CCCN3CCCCC23)c1 (configuration not stated),Control,[32],82%
same,Control,[35],51%
same,IC50,[1],0.32 µM
same,Control,[36],inactive
same,Control,[37],200%
same,Locomotor activity,[29],8
same,Control,[38],165%
same,IC50,[6],5.3 µM
same,ED50,[39],inactive
same,Control,[9],45%
same,ED50,[40],inactive
same,ED50,[41],inactive
O=C(O)C(=O)O.Oc1cccc(C2CCC3CCCCN3C2)c1 (configuration not stated),IC50,[1],7.9 µM
same,Control,[27],220%
same,Control,[28],62%
same,Locomotor activity,[42],262
same,IC50,[6],40 µM
same,Control,[30],69%
same,Control,[31],56%
Oc1cccc(C2CCCN3CCCC23)c1 (racemic),Control,[43],inactive
same,IC50,[1],0.075 µM
same,IC50,[6],3.8 µM
same,ED50,[44],0.44 µmol/kg
same,Control,[7],48%
same,Control,[45],inactive
same,Control,[46],57%
same,Locomotor activity,[10],13
same,ED50,[40],inactive
